{
  "source": "paper PMC3901018",
  "about": "(Chemical communications (Cambridge, England), 2014)",
  "key": {"[1]": {"test_system": "Panc1 (pancreatic cancer)", "assay": "96 hr SRB assay, Panc1", "format": "cell-based", "conditions": "Homo sapiens, PANC-1, 96 h, read-out: IC50, Panc1"}, "c-KIT2 G4": {"test_system": "c-KIT2 G4", "assay": "FRET G4 stabilisation", "format": "binding", "conditions": "ΔTm at 1 µM; triplicate, Esd ± 0.5 °C", "how_it_was_run": "(§1)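 96-well FRET melting assay using dual-labelled oligonucleotides: human telomeric 21-mer F21T and c-KIT2 G4s, plus T-loop duplex DNA. Test compound at 1 µM. Tm shift obtained by curve fitting to the melting data, from triplicate measurements, Esd ± 0.5 °C. n/a marks unsuccessful curve fitting.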"}, "[2]": {"test_system": "WI38 (non-transformed lung fibroblast cells)", "assay": "96 hr SRB assay, WI38", "format": "cell-based", "conditions": "Homo sapiens, WI-38, 96 h, read-out: IC50, WI38"}, "[3]": {"test_system": "F21T G4 versus calf thymus duplex DNA", "assay": "Calf thymus DNA", "format": "binding, human", "conditions": "1 µM compound, calf thymus DNA competitor", "how_it_was_run": "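Competition version of the FRET melting assay. Dual-labelled F21T G4 is challenged with unlabelled calf thymus duplex DNA added at high duplex:G4 ratios. Test compound at 1 µM. Read-out is % retention of the F21T Tm shift.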"}, "HSP90A promoter G4": {"test_system": "HSP90A promoter G4", "assay": "FRET G4 stabilisation", "format": "binding", "conditions": "ΔTm at 1 µM; triplicate, Esd ± 0.5 °C"}, "[4]": {"test_system": "ALT (transformed WI38 lung fibroblast cells)", "assay": "96 hr SRB assay, ALT", "format": "cell-based", "conditions": "Homo sapiens, WI-38, 96 h, read-out: IC50, ALT"}, "[5]": {"test_system": "Mia-PaCa2 (pancreatic cancer)", "assay": "96 hr SRB assay, Mia-PaCa2", "format": "cell-based", "conditions": "Homo sapiens, MIA PaCa-2, 96 h, read-out: IC50, Mia-PaCa2"}, "[6]": {"test_system": "F21T (human telomeric 21-mer) G4", "assay": "FRET G4 stabilisation", "format": "binding", "conditions": "ΔTm at 1 µM; triplicate, Esd ± 0.5 °C", "how_it_was_run": "as §1"}, "[7]": {"test_system": "AR (androgen receptor promoter) G4", "assay": "FRET G4 stabilisation", "format": "binding", "conditions": "ΔTm at 1 µM; triplicate, Esd ± 0.5 °C"}, "RCC4 (renal cancer)": {"test_system": "RCC4 (renal cancer)", "assay": "96 hr SRB assay, RCC4", "format": "cell-based", "conditions": "Homo sapiens, RCC4, 96 h, read-out: IC50, RCC4"}, "[8]": {"test_system": "duplex DNA sequence (T-loop)", "assay": "FRET melting assay, duplex DNA control", "format": "binding", "conditions": "ΔTm at 1 µM, Esd ± 0.5 °C", "how_it_was_run": "as §1"}, "HSP90B promoter G4": {"test_system": "HSP90B promoter G4", "assay": "FRET G4 stabilisation", "format": "binding", "conditions": "ΔTm at 1 µM; triplicate, Esd ± 0.5 °C"}, "A549 (lung cancer)": {"test_system": "A549 (lung cancer)", "assay": "96 hr SRB assay, A549", "format": "cell-based", "conditions": "Homo sapiens, A549, 96 h, read-out: IC50, A549"}, "786-O (renal cancer)": {"test_system": "786-O (renal cancer)", "assay": "96 hr SRB assay, 786-O", "format": "cell-based", "conditions": "Homo sapiens, 786-0, 96 h, read-out: IC50, 786-O"}, "MCF7 (breast cancer)": {"test_system": "MCF7 (breast cancer)", "assay": "96 hr SRB assay, MCF7", "format": "cell-based", "conditions": "Homo sapiens, MCF7, 96 h, read-out: IC50, MCF7"}},
  "note": "pIC50: −log10 of the molar value.",
  "data": [
    {"smiles": "CN1CCN(CCCNc2cc3c4c(c(NCCCN5CCN(C)CC5)cc5c4c2C(=O)N(CCCN2CCOCC2)C5=O)C(=O)N(CCCN2CCOCC2)C3=O)CC1", "note": "[Compound 8, 4,9-bis((3-(4-methyl-piperazin-1-yl)propyl)amino)-2,7-bis(3-morpholinopropyl) benzo-[lmn] [3,8] phenanthroline-1,3,6,8(2H,7H)-tetraone]", "values": [
      {"measurement": "pIC50", "setting": "[1]", "value": 8.52},
      {"measurement": "FRET G4 stabilization ΔTm, c-KIT2", "setting": "c-KIT2 G4", "value": 22.0, "unit": "°C"},
      {"measurement": "pIC50", "setting": "[2]", "value": 6.64},
      {"measurement": "% retention of the F21T ΔTm, G4:CT 1:1", "setting": "[3]; G4:CT 1:1", "value": 100, "unit": "%"},
      {"measurement": "% retention of the F21T ΔTm, G4:CT 1:10", "setting": "[3]; G4:CT 1:10", "value": 100, "unit": "%"},
      {"measurement": "% retention of the F21T ΔTm, G4:CT 1:300", "setting": "[3]; G4:CT 1:300", "value": 27.2, "unit": "%"},
      {"measurement": "FRET G4 stabilization ΔTm, HSP-90A", "setting": "HSP90A promoter G4", "value": 33.1, "unit": "°C"},
      {"measurement": "pIC50", "setting": "[4]", "value": 7.20},
      {"measurement": "pIC50", "setting": "[5]", "value": 7.96},
      {"measurement": "FRET G4 stabilization ΔTm, F21T", "setting": "[6]", "value": 26.6, "unit": "°C"},
      {"measurement": "FRET G4 stabilization ΔTm, AR", "setting": "[7]", "value": 15.9, "unit": "°C"},
      {"measurement": "pIC50", "setting": "RCC4 (renal cancer)", "value": 6.25},
      {"measurement": "FRET ΔTm, T-loop duplex", "setting": "[8]", "value": 4.9, "unit": "°C"},
      {"measurement": "FRET G4 stabilization ΔTm, HSP-90B", "setting": "HSP90B promoter G4", "value": 28.6, "unit": "°C"},
      {"measurement": "pIC50", "setting": "A549 (lung cancer)", "value": 7.72},
      {"measurement": "pIC50", "setting": "786-O (renal cancer)", "value": 6.49},
      {"measurement": "pIC50", "setting": "MCF7 (breast cancer)", "value": 7.15}
    ]}
  ]
}
